According to ChEMBL document CHEMBL2424622, “Development of amino-pyrimidine inhibitors of c-Jun N-terminal kinase (JNK): kinase profiling guided optimization of a 1,2,3-benzotriazole lead” (Bioorg Med Chem Lett, 2013):

What was measured:
[1] = target: T1, Receptor-interacting serine/threonine-protein kinase 1 (Homo sapiens) (UniProt Q13546); assay: Competitive binding affinity to RIPK1 (unknown origin) at 10 uM in presence of ATP relative to control
T1 sequence (whole entry): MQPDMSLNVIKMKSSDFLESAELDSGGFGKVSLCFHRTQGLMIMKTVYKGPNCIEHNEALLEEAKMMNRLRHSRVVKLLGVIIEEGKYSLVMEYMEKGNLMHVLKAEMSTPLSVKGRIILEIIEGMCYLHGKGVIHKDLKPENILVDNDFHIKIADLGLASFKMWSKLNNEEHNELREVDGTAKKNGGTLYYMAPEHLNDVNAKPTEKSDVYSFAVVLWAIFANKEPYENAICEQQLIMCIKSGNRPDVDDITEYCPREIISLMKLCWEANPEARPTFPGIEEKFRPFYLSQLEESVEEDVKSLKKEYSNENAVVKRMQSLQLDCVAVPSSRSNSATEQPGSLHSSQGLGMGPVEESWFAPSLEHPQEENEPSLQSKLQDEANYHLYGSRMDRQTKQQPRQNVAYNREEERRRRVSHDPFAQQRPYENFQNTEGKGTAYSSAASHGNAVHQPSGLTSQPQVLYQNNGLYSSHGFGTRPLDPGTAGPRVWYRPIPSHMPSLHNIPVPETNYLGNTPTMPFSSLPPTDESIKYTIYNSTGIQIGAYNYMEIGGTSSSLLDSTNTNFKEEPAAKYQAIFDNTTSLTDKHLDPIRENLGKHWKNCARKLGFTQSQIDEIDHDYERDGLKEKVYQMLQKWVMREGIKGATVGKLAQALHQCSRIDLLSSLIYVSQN

[2] = target: Mitogen-activated protein kinase kinase kinase 9 (Homo sapiens) (UniProt P80192); assay: Competitive binding affinity to MLK1 (unknown origin) at 10 uM in presence of ATP relative to control
[3] = target: T2, Tyrosine-protein kinase receptor TYRO3 (Homo sapiens) (UniProt Q06418); assay: Competitive binding affinity to TYRO3 (unknown origin) at 10 uM in presence of ATP relative to control
T2 sequence (whole entry): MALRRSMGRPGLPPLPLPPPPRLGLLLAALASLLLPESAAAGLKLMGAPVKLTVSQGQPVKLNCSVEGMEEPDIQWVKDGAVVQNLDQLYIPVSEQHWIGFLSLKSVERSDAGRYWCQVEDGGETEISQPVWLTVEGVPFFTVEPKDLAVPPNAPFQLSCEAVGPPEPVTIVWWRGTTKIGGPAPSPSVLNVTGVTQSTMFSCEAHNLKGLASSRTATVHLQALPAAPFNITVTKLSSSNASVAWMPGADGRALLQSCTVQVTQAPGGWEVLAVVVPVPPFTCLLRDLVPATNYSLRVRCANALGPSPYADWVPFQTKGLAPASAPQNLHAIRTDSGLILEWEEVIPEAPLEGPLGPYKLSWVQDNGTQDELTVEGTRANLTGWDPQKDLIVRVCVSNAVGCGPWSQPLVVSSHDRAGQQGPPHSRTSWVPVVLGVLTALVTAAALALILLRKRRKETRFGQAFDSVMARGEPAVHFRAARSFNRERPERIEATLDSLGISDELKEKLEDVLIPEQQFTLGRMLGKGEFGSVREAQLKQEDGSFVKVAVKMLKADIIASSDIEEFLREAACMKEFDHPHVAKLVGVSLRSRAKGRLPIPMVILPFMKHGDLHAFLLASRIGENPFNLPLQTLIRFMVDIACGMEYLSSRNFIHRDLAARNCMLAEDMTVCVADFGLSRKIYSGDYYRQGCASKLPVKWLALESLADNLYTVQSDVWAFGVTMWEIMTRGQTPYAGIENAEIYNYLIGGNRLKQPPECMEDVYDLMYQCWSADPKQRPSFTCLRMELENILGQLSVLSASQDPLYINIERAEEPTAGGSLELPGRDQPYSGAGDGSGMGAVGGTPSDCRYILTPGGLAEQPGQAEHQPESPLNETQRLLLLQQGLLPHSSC

[4] = target: Vascular endothelial growth factor receptor 1 (Homo sapiens) (UniProt P17948); assay: Competitive binding affinity to FLT1 (unknown origin) at 10 uM in presence of ATP relative to control
Chain of Vascular endothelial growth factor receptor 1 (Homo sapiens) (P17948 whole entry): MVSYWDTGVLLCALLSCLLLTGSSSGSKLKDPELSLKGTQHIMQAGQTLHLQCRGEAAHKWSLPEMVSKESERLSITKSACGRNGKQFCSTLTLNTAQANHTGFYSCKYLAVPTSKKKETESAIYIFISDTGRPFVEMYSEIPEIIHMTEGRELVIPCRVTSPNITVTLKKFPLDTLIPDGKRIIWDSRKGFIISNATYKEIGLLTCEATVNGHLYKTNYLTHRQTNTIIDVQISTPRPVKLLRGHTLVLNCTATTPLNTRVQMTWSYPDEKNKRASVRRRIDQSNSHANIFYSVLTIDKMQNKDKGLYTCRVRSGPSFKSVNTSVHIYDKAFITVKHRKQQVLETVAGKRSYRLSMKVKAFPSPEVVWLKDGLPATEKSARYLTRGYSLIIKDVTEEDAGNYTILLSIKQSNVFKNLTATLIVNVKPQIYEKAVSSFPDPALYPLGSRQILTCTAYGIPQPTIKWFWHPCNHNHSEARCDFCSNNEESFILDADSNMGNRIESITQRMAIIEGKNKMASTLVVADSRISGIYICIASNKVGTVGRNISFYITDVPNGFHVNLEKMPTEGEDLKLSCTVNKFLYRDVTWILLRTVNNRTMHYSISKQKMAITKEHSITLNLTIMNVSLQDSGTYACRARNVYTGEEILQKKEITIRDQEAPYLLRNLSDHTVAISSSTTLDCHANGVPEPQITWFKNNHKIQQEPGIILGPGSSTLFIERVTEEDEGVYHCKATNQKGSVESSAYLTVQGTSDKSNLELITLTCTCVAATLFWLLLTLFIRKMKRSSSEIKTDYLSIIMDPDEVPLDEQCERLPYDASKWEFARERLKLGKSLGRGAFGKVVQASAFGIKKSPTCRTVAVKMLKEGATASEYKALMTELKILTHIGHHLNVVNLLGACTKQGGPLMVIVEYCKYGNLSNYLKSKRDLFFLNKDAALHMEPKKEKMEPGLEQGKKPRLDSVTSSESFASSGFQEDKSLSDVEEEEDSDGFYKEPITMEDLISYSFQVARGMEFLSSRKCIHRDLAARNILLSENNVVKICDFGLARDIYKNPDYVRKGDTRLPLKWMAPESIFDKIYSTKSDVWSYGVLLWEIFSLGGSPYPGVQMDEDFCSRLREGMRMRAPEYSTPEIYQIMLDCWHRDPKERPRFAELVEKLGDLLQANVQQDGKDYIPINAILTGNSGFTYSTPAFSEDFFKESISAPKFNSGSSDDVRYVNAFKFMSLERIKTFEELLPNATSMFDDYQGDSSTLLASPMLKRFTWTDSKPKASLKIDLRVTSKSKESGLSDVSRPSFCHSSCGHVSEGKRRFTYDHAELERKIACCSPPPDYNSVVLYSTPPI

[5] = system: Fibroblast growth factor receptor 3 (Homo sapiens), P22607 [G697C]; assay: Competitive binding affinity to FGFR3 G697C mutant (unknown origin) at 10 uM in presence of ATP relative to control
Chain of Fibroblast growth factor receptor 3 (Homo sapiens), P22607 [G697C] (P22607 whole entry G697C): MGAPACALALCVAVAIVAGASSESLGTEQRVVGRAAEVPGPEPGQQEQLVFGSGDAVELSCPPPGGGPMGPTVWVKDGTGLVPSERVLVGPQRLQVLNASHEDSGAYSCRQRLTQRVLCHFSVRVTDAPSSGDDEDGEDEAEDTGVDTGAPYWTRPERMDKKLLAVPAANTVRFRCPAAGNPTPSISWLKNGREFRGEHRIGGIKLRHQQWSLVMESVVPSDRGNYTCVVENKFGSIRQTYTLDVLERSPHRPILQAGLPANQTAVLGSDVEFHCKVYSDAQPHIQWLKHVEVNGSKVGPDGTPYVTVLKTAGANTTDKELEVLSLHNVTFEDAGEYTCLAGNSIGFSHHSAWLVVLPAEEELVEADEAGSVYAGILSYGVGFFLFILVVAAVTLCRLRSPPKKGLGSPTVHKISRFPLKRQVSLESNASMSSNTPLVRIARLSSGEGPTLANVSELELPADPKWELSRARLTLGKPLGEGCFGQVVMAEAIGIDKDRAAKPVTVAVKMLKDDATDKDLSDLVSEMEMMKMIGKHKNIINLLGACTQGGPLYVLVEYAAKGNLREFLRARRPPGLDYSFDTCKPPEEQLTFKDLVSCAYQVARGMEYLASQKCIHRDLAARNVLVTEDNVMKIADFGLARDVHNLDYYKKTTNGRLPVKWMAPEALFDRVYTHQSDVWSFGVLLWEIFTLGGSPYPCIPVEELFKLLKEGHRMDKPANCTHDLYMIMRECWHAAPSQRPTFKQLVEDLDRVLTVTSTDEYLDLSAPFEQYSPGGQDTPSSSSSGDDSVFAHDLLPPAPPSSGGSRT
In short: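 In vitro ATP-site competition binding assay, part of profiling against a diverse panel of 128 kinases. Each compound was tested at a single concentration of 10 µM. Kinome selectivity was summarized as S15 selectivity scores.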

[6] = target: Cyclin-dependent kinase 9 (Homo sapiens) (UniProt P50750); assay: Competitive binding affinity to CDK9 (unknown origin) at 10 uM in presence of ATP relative to control
Chain of Cyclin-dependent kinase 9 (Homo sapiens) (P50750 whole entry): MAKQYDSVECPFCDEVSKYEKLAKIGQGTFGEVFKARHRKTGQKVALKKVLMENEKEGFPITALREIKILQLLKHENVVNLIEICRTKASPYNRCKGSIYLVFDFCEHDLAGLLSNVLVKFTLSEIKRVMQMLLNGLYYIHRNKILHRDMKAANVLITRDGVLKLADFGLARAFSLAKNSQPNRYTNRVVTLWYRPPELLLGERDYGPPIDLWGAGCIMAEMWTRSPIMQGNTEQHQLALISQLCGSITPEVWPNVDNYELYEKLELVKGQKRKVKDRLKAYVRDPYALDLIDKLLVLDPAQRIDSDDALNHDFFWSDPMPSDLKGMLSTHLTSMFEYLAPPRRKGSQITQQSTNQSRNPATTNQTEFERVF

[7] = target: Serine/threonine-protein kinase pim-3 (Homo sapiens) (UniProt Q86V86); assay: Competitive binding affinity to PIM3 (unknown origin) at 10 uM in presence of ATP relative to control
[8] = target: MAP/microtubule affinity-regulating kinase 3 (Homo sapiens) (UniProt P27448); assay: Competitive binding affinity to MARK3 (unknown origin) at 10 uM in presence of ATP relative to control
Chain of MAP/microtubule affinity-regulating kinase 3 (Homo sapiens) (P27448 whole entry, looked up): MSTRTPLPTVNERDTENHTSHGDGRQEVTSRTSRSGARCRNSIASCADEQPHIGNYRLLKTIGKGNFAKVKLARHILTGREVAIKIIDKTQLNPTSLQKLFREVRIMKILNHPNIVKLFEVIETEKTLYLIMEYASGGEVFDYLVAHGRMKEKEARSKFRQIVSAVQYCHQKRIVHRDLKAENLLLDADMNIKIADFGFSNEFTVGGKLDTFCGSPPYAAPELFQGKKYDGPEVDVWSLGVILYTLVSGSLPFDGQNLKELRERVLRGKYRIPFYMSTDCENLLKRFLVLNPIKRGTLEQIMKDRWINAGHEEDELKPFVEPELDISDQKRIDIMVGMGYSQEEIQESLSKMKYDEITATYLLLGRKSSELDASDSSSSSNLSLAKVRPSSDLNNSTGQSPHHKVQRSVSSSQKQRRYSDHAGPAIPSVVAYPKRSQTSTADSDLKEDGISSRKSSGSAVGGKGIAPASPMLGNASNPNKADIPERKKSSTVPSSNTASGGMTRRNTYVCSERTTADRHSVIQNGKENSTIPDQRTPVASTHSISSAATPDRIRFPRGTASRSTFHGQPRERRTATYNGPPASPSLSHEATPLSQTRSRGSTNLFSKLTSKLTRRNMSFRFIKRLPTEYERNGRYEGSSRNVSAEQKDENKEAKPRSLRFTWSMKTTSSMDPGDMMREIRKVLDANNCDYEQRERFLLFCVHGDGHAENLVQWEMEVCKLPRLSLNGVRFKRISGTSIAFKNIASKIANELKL

[9] = target: Cyclin-dependent kinase 14 (Homo sapiens) (UniProt O94921); assay: Competitive binding affinity to PFTK1 (unknown origin) at 10 uM in presence of ATP relative to control
Chain of Cyclin-dependent kinase 14 (Homo sapiens) (O94921 whole entry): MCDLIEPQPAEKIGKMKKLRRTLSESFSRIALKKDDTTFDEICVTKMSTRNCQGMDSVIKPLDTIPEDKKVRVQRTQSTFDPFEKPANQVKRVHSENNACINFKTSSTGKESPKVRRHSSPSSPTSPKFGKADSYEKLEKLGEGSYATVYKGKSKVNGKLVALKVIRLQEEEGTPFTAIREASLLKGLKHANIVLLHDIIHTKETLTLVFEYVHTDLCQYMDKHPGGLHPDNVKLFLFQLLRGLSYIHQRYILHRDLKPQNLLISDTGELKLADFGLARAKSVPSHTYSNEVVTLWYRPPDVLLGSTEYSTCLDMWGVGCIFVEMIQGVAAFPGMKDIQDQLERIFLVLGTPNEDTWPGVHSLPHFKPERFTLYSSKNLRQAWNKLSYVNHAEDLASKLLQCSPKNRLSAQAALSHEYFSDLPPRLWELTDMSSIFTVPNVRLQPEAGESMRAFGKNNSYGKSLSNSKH

[10] = target: T3, Serine/threonine-protein kinase 3 (Homo sapiens) (UniProt Q13188); assay: Competitive binding affinity to STK3 (unknown origin) at 10 uM in presence of ATP relative to control
T3 sequence (whole entry): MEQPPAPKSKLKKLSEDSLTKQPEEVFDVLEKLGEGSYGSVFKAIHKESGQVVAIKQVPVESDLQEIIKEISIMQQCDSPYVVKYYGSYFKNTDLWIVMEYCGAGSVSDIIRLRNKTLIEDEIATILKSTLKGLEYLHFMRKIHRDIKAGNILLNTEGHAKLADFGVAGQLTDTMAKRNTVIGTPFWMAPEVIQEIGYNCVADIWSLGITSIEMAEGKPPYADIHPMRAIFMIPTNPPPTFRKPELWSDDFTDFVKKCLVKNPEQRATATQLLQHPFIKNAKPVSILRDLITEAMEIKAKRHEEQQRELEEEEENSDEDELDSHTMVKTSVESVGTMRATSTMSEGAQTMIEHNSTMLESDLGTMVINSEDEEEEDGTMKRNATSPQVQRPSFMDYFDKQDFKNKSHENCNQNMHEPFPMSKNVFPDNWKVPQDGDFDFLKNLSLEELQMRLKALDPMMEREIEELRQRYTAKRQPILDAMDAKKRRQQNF

## O[C@H]1CC[C@H](Nc2nccc(-n3nnc4ccccc43)n2)CC1
[1]
  inhibition: < 50%
[2]
  inhibition: < 50%
[3]
  inhibition: < 50%
[4]
  inhibition: 82%
[5]
  inhibition: < 50%
[6]
  inhibition: 96%
[7]
  inhibition: 88%
[8]
  inhibition: < 50%
[9]
  inhibition: 79%

## N[C@H]1CC[C@H](Nc2nccc(-n3nnc4ccccc43)n2)CC1
[10]
  inhibition: 96%

## O=C([C@H]1CC[C@H](Nc2nccc(-n3nnc4ccccc43)n2)CC1)N1CCOCC1
[10]
  inhibition: 86%

## O[C@H]1CC[C@H](Nc2nccc(-n3ncc4ccccc43)n2)CC1
[1]
  inhibition: < 50%
[2]
  inhibition: < 50%
[3]
  inhibition: < 50%
[4]
  inhibition: 71%
[5]
  inhibition: < 50%
[6]
  inhibition: 82%
[7]
  inhibition: 96%
[8]
  inhibition: < 50%
[9]
  inhibition: < 50%

## O[C@H]1CC[C@H](Nc2nccc(-c3n[nH]c4ccccc34)n2)CC1
[3]
  inhibition: < 50%
[10]
  inhibition: 94%
[4]
  inhibition: 95%
[5]
  inhibition: < 50%

## O[C@H]1CC[C@H](Nc2nccc(-n3ccc4ccccc43)n2)CC1
[1]
  inhibition: < 50%
[2]
  inhibition: < 50%
[3]
  inhibition: < 50%
[4]
  inhibition: < 50%
[5]
  inhibition: < 50%
[6]
  inhibition: 85%
[7]
  inhibition: < 50%
[8]
  inhibition: < 50%
[9]
  inhibition: < 50%
